# ADAM17 inh: ADAM17 inhibition, QFRET primary screen; inhibition, % at 6.95 µM; recombinant ADAM17, EDANS/DABCYL FRET peptide cleavage; 370,000 tested, 0.83% active; AID 720648; P78536;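 active means inhibition above the mean of compounds lying between control limits plus 3 SD, set per campaign, cut at about 8.5% in these data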;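 further: 0% = DMSO-only wells as the low control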
# ADAM10 inh: inhibits human ADAM10 | O14672 | recombinant ADAM10, EDANS/DABCYL FRET peptide cleavage, 3 h | inhibition, % at 7 µM | 370,000 tested, 0.62% active;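 active means inhibition above a per-campaign cutoff equal to the mean of compounds falling between control-based bounds plus 3 SD, cut at about 20% in these data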;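 further: 0% = DMSO wells while the 100% control is not disclosed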
# Target sequence (O14672 214-748 limits assumed): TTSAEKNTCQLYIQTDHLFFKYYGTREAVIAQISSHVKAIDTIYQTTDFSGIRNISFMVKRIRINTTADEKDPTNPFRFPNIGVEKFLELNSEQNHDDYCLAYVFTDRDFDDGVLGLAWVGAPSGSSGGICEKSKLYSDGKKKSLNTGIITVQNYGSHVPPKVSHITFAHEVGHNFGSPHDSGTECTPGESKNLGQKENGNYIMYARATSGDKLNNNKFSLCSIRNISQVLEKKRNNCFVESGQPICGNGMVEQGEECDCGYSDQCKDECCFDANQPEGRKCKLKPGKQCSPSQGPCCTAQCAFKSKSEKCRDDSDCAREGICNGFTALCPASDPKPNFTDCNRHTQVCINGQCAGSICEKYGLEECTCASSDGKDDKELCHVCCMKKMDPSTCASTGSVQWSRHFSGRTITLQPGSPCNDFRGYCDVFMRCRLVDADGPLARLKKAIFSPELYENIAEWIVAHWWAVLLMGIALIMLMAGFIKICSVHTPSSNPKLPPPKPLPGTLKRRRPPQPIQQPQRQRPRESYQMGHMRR
# Hep lipid drop: modulators of hepatic lipid droplet formation; 240,000 tested, 0.4% active; inhibition, % at 6.5 µM; AML12 mouse hepatocytes, oleate lipid droplets, BODIPY imaging;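 active means lipid droplet intensity inhibited by at least 50%, with more than 500 cells counted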
#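 Assay system: AML12 mouse liver cells | Compound dosing: One dose, 6.5 µM compound | Read-out basis: Droplet intensity reduction, % inhibition | Measured by: Fluorescence imaging, 20x objective, two fields per well | Schedule: Overnight treatment with compound plus oleate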
# aDG glyco up: increases alpha dystroglycan glycosylation | Pro5-aDG cells, alpha-DG glycosylation AlphaScreen (IIH6); 0% Pro5, 100% B10-LARGE cell signal | activation, % at 10 µM | 360,000 tested, 0.22% active | AID 624168;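 active means activation of at least 8% versus controls, or a plate z-score of at least 8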;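 further: Pro5 are CHO cells carrying HIG-tagged alpha-DG that lacks glycosylation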
# MPTP block: blocks calcium-induced mitochondrial swelling | isolated mouse mitochondria, Ca2+ swelling absorbance, 30 min | inhibition, % at 10 µM | 360,000 tested, 1.4% active;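 active means inhibition of 50% or more, scaled per plate between neutral and stimulator controls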;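 further: 0% = DMSO wells given calcium and 100% = 1 mM EGTA wells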
# V-ATPase pHluor: yeast V-ATPase proton transport regulation by pHLuorin; S. cerevisiae, pHLuorin cytosolic pH fluorescence; response, % at 10 µM; 350,000 tested, 0.37% active; AID 504577; in the data active means response mostly above about 7.3%, no sharp cut-off; inactive means mostly below about 5.4%; further: actives read high
# VATPase regulator: yeast V-ATPase proton transport regulation; S. cerevisiae pHLuorin cytosolic pH; response, % at 10 µM; shares compounds with V-ATPase pHluor; AID 602197; 980 tested, 2% active; in the data active means response above about 24%;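 further: plate controls were vehicle wells for no effect and positive control wells for full effect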
# Starred values were filed as active, the others as inactive; x = not tested or not shown. A selection: hits, their analogues and other compounds. The true share with any hit is near 3.1%.
SMILES,ADAM17 inh,ADAM10 inh,Hep lipid drop,aDG glyco up,MPTP block,V-ATPase pHluor,VATPase regulator
COc1ccc(C/C(C)=N/NC(=O)c2ccc(Cl)cc2)cc1,1.1,-0.5,-1.9,-0.1,-0.2,104.7*,-1.6
Cn1c(N)c(C(=O)c2ccc(F)cc2F)c(=O)n(C)c1=O,1.9,3.6,-21.5,-0.1,-0.1,8.4*,-0.4
O=C(Nc1ccc(Nc2ccccc2)cc1)C1CC1,-0.6,5.8,8.7,0.1,0.8,7.5*,7.0
C[C@H](O)[C@@H]1CN2CCc3c([nH]c4c(-c5ccc6c(c5)OCO6)cccc34)[C@@H]2C[C@@H]1N(C)C(=O)NC1CCCCC1,1.1,0.2,x,x,x,x,x
COc1cc(-c2cc(=O)c3ccccc3o2)ccc1O,-7.0,-22.3,17.3,-0.3,-0.6,7.7*,6.6
COC(=O)[C@]12C[C@H](CC(=O)N3CCCCC3)C(=O)N(Cc3ccc(Cl)cc3Cl)C1=C[C@H](COCc1ccccc1)O[C@@H]2C,-4.2,4.4,x,x,x,x,x
CCOC(=O)c1nc2ccccc2c(C)c1C,-19.5,-7.3,17.7,0.0,0.7,4.1,2.2
COc1cc(C(NC(=O)C(F)(F)F)C2CCCC=C2c2ccccc2)cc(OC)c1OC (stereo unspecified),-2.2,-6.4,x,x,x,x,x
CN(C)C(=O)CN1CCN(c2nc3nonc3nc2N2CCCCC2)CC1,0.8,10.4,2.6,-0.2,-0.3,12.7*,1.6
Cc1cc(C)c(OCC(=O)Nc2nc3ccccc3[nH]2)c(C)c1,-6.2,-3.4,8.3,0.3,-0.2,9.7*,-3.6
CCN(CC)C(=O)CC[C@H]1CC[C@]2(CCCN(C3CCCCC3)C2)O1,3.2,7.4,x,x,x,x,x
O=c1[nH]n(-c2ccc(Cl)cc2)c(=O)c(Cl)c1Cl,6.6,5.2,x,0.1,0.5,1.8,0.7
CN(C)/C=C(\C(=O)c1ccccc1)c1nnnn1-c1ccc(F)cc1,-3.9,-0.7,5.7,0.0,0.8,20.8*,5.8
CCn1cc(C(=O)NCc2ccco2)c(=O)c2ccc(C)nc21,-0.7,-4.6,0.4,0.1,-0.3,6.7*,2.0
CCOC(=O)N1CCN(C(=O)c2cc3n(n2)C(C(F)(F)F)CC(c2ccc4c(c2)OCO4)N3)CC1 (stereo unspecified),-2.0,4.2,-19.3,1.2,-1.6,7.4*,-23.2
Cc1ccc(NC(=O)CSc2nnc(-c3cccnc3)n2Cc2ccco2)c(C)c1,2.4,-7.4,x,x,x,x,x
Clc1ccc2nc(N3CCNCC3)nc(-c3ccccc3)c2c1,-126.7,-491.0,x,1.2,3.7,-5.9,x
CCOC(=O)Nc1ccc2c(c1)N(C(=O)CCN(CC)CC)c1ccccc1CC2,-1.6,2.0,-23.1,0.1,1.1,7.8*,-3.1
COc1ccc(N2CCN(CCNS(=O)(=O)c3ccccc3[N+](=O)[O-])CC2)cc1,2.5,5.9,x,x,x,x,x
O=C(Nc1ccccc1N1CCOCC1)c1ccc([N+](=O)[O-])o1,-6.0,4.8,8.0,1.3,1.6,25.2*,90.5*
O=C(CCc1ccccc1)N[C@H]1[C@H](OC(=O)c2cccnc2)CCC[C@@]12C(=O)N(Cc1ccccc1)c1ccccc12,5.3,10.8,x,x,x,x,x
Cc1cnnc2c1-c1no[n+]([O-])c1CC2,4.1,2.1,-0.6,0.2,-2.0,14.0*,0.2
COc1ccc(-c2noc(C3CCCN(C(=O)Nc4ccc(Cl)cc4)C3)n2)cc1 (stereo unspecified),5.8,7.0,x,x,x,x,x
O=C(NCc1ccc(C(F)(F)F)cc1)O[C@H]1CC[C@@]23CCCN2C(=O)CCC[C@H]3C1,-1.0,0.6,x,x,x,x,x
CC(CN1CCCCC1)OC(=O)CCc1ccccc1 (stereo unspecified),0.2,5.7,-1.0,0.9,1.0,9.8*,5.6
SMILES,ADAM17 inh,ADAM10 inh,Hep lipid drop,aDG glyco up,MPTP block,V-ATPase pHluor,VATPase regulator
O=C(OCCN1CCCC12CCC(c1ccccc1)CC2)c1ccccc1 (stereo unspecified),-1.2,1.9,x,x,x,x,x
COC(=O)[C@]12C[C@H](CC(=O)NCCCN3CCCC3=O)C(=O)N(Cc3ccc(Cl)cc3Cl)C1=C[C@H](C1CCCC1)O[C@@H]2C,-2.4,2.5,x,x,x,x,x
O=C(NCCN1C(=O)S/C(=C\c2ccc(Cl)cc2)C1=O)c1ccc(F)c(S(=O)(=O)N2CCOCC2)c1,5.1,-0.3,-2.0,0.2,1.1,9.5*,-2.0
Cc1ccsc1CN1CC(=O)N(c2c(C)cccc2C)C1=S,-0.6,-0.5,-11.9,0.2,1.9,7.4*,0.4
COc1ccc(-n2c(SCC(=O)Nc3ccc(S(=O)(=O)Nc4nccs4)cc3)nnc2-c2cccs2)cc1,1.2,1.3,x,x,x,x,x
CCOC(=O)Cn1c(=O)cnc2ccccc21,-22.8,-76.1,12.5,-0.1,-5.6,2.6,-3.9
CCCC(=O)Nc1ccc(C(=O)Nc2cccc(OC)c2)cc1,-2.3,-7.5,22.6,0.3,0.1,9.7*,2.7
CCOC(=O)Cn1c(=O)c(-c2cc(Br)ccc2N)nc2ccccc21,-3.3,4.9,12.6,0.8,1.9,31.2*,16.6
N#CCCN(Cc1cccnc1)S(=O)(=O)c1ccc(S(=O)(=O)NC2CCCCC2)cc1,-3.8,3.3,1.8,-0.1,0.7,8.6*,-2.6
CC1CN(C2CCN(C(=O)c3ccccc3)CC2)CC(C)O1 (stereo unspecified),-6.5,-6.2,8.8,0.3,-0.6,9.3*,0.7
COC(=O)C[C@H]1CC[C@@H]2[C@H](COc3ccc(NC(=O)c4cccc(F)c4)cc3C(=O)N2C)O1,-0.2,-0.2,x,x,x,x,x
COc1ccc(CNC(=O)CCNS(=O)(=O)c2ccc3[nH]c(=O)oc3c2)cc1,1.9,4.0,x,x,x,x,x
CCCCC#Cc1ccccc1COC[B-](F)(F)F,4.4,5.8,x,x,x,x,x
O=C1C=C(O)c2cccc(O)c2C1=O,-1.6,-3.3,6.3,0.0,6.8,-1.2,x
Cn1nc(C(=O)NNC(=O)c2ccccc2Br)c2ccccc2c1=O,0.2,-4.1,x,-0.2,-1.1,9.5*,4.2
COC(C[C@H](O)C[C@@H](O)[C@H](C)OCc1ccccc1)OC,-5.4,-10.0,-3.2,0.1,-1.9,0.1,x
COc1ccccc1C(=O)C1CCCN(C(=O)Nc2ccccc2F)C1 (stereo unspecified),-4.3,1.1,-5.1,0.1,-2.2,4.2,x
CCCC(C)C(=O)NC1CCCCN(Cc2ccccc2C)C1=O (stereo unspecified),-2.1,-1.9,x,x,x,x,x
CCOc1ccc(CCNC(=O)CS(=O)Cc2nc(-c3ccc(C)cc3)oc2C)cc1OCC (stereo unspecified),-0.3,6.8,45.9,0.5,-0.2,4.7,x
COC(=O)[C@]12C[C@H](CC(=O)N3CCSCC3)C(=O)N(CCC3=CCCCC3)C1=C[C@H](C(C)C)O[C@@H]2C1CC1,5.0,14.3,x,x,x,x,x

# High-throughput results as filed in PubChem BioAssay.
